From ChEMBL document CHEMBL4002631, “Synthesis, antimycobacterial and cytotoxic activity of α,β-unsaturated amides and 2,4-disubstituted oxazoline derivatives” (Bioorg Med Chem Lett, 2017)
≈ marks a conversion by molar mass, not a printed value.

What follows are molecules tested on Mycobacterium tuberculosis (assay: Antimycobacterial activity against isoniazid/rifampicin/ethambutol-resistant Mycobacterium tuberculosis clinical isolate after 4 days by Alamar blue assay). Details: 96 h.
Type: functional
Procedure, shortened: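 Microplate Alamar blue assay against M. tuberculosis H37Rv (sensitive to isoniazid, rifampicin and ethambutol) and a clinical isolate resistant to all three drugs. Compounds were tested at 256, 128, 64, 32, 16, 8, 4, 2 and 1 µg/mL. Isoniazid, rifampicin, ethambutol and ofloxacin controls were run under the same conditions. MIC is given in µg/mL and converted to µM.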
Molecule NNC(=O)c1ccncc1 [ISONIAZID] has an MIC of 58.3 µM (≈ 8 µg/mL).
Molecule C(=C\c1ccc(OCc2ccccc2)cc1)/C1=N[C@@H](Cc2ccccc2)CO1 has an MIC of 21.6 µM (≈ 7.98 µg/mL).
Work on C(=C\c1cccs1)/C1=N[C@@H](Cc2ccccc2)CO1 yielded an MIC of 7.4 µM (≈ 1.99 µg/mL).
For Fc1ccc(/C=C/C2=N[C@@H](Cc3ccccc3)CO2)cc1, the MIC was 56.9 µM (≈ 16 µg/mL).
Molecule O=C(/C=C/c1ccc(OCc2ccccc2)cc1)N[C@H](CO)Cc1ccccc1 has an MIC of 41.2 µM (≈ 16 µg/mL).
O=C(/C=C/c1cccs1)N[C@H](CO)Cc1ccccc1 gave an MIC of 55.6 µM (≈ 16 µg/mL).
In the case of COc1ccc(/C=C/C(=O)N[C@H](CO)Cc2ccccc2)cc1, the MIC is reported as 51.3 µM (≈ 16 µg/mL).
With C(=C\c1ccccc1)/C1=N[C@@H](Cc2ccccc2)CO1 the MIC was 30.4 µM (≈ 8.01 µg/mL).
Molecule Clc1ccc(/C=C/C2=N[C@@H](Cc3ccccc3)CO2)cc1 has an MIC of 26.9 µM (≈ 8.01 µg/mL).
With CO[C@H]1/C=C/O[C@@]2(C)Oc3c(C)c(O)c4c(O)c(c(/C=N/N5CCN(C)CC5)c(O)c4c3C2=O)NC(=O)/C(C)=C\C=C\[C@H](C)[C@H](O)[C@@H](C)[C@@H](O)[C@@H](C)[C@H](OC(C)=O)[C@@H]1C [RIFAMPIN] the MIC was 19.4 µM (≈ 16 µg/mL).
O=C(/C=C/c1ccccc1)N[C@H](CO)Cc1ccccc1 gave an MIC of 56.8 µM (≈ 16 µg/mL).
Work on CC1COc2c(N3CCN(C)CC3)c(F)cc3c(=O)c(C(=O)O)cn1c23 (stereo unspecified) [OFLOXACIN] yielded an MIC of 5.5 µM (≈ 1.99 µg/mL).
COc1ccc(/C=C/C2=N[C@@H](Cc3ccccc3)CO2)cc1 showed an MIC of 6.8 µM (≈ 1.99 µg/mL).
CC[C@@H](CO)NCCN[C@@H](CC)CO [ETHAMBUTOL] was tested, and the MIC was > 1250 µM.
Work on O=C(/C=C/c1ccc(F)cc1)N[C@H](CO)Cc1ccccc1 yielded an MIC of 53.4 µM (≈ 16 µg/mL).
O=C(/C=C/c1ccc(Cl)cc1)N[C@H](CO)Cc1ccccc1 was tested, and the MIC was 50.6 µM (≈ 16 µg/mL).
